Source: ChEMBL document CHEMBL4270555, “Synthesis and biological evaluation of magnolol derivatives as melatonergic receptor agonists with potential use in depression” (Eur J Med Chem, 2018)
Activity calls are given as the source filed them. No cut-off for these calls is given here.

How the values were obtained:
[1] = Drug metabolism in Sprague-Dawley rat plasma assessed as 1-(2'-hydroxy-5'-(1-hydroxyallyl)-6-((2S,3R,4S,5S,6R)-3,4,5-trihydroxy-6-(hydroxymethyl)tetrahydro-2H-pyran-2-yloxy)biphenyl-3-yl)prop-2-en-1-one formation at 100 mg/kg, po by UPLC-IT-TOF-MS analysis; type: ADME, organism-based; details: in vivo
In short: (§1)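 Rats (n = 6) housed in metabolic cages received 100.0 mg/kg orally; controls received 0.5% CMC-Na. Plasma, urine and faeces were collected and analyzed by LC-IT-TOF-MS on a C18 column at 30 °C. Gradient 5–100% acetonitrile with 0.05% formic acid over 18 min at 0.2 mL/min; positive and negative ion MS/MS.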

[2] = Drug metabolism in Sprague-Dawley rat feces assessed as (2S,3S,4S,5R,6S)-6-(5,5'-diallyl-2'-methoxybiphenyl-2-yloxy)-3,4,5-trihydroxytetrahydro-2H-pyran-2-carboxylic acid formation at 100 mg/kg, po by UPLC-IT-TOF-MS analysis; type: ADME, organism-based; details: in vivo; in short: as §1
[3] = system: Rattus norvegicus; test: Toxicity in Sprague-Dawley rat assessed as change in gastrointestinal effects at 2000 mg/kg, po measured continuously for first 4 hrs followed by measured every hour for next 24 hrs and at 6 hrs intervals for following 48 hrs post dose; type: organism-based; details: in vivo
In short: (§2)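 Followed OECD 425 in adult SD rats (180–220 g), three groups of six. Vehicle control received 0.5% CMC-Na orally; separate male and female groups received 2000 mg/kg orally. Endpoints observed: behaviour, breathing, cutaneous effects, sensory nervous system responses, gastrointestinal effects and deaths.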

[4] = system: Mus musculus; test: Increase in 4-hydroxy-3-methoxyphenylacetic acid level in Kunming mouse hypothalamus at 40 mg/kg, po treated for 7 days by HPLC-ECD analysis; type: functional, organism-based
In short: (§3)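 Male Kunming mice (18–20 g) given vehicle or 40 mg/kg for 7 days, then killed by cervical dislocation. Frontal cortex, hippocampus, striatum, hypothalamus and thalamus dissected on ice, homogenized in ice-cold 0.2 M perchloric acid with 0.1 mM EDTA, centrifuged 15,000 rpm, 20 min, 4 °C. Supernatant analysed by HPLC-ECD at +0.50 V; phosphate/octanesulfonate mobile phase pH 3.0 with 12% methanol. Levels in ng/g, mean ± SEM.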

[5] = system: Rattus norvegicus; test: Toxicity in Sprague-Dawley rat assessed as ulceration at 2000 mg/kg, po measured over 4 hrs; type: organism-based; details: in vivo
In short: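 Acute oral toxicity run per OECD 425 in adult SD rats (180–220 g). Six animals per group: vehicle control (0.5% CMC-Na, oral), male rats and female rats each dosed orally at 2000 mg/kg. Animals were watched continuously for the first 4 h for behavior, breathing, cutaneous signs (irritation, ulceration, caustic injury, skin rashes), sensory nervous and gastrointestinal effects. Later checks were hourly for 24 h, then every 6 h for 48 h.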

[6] = system: Mus musculus; test: Increase in norepinephrine level in Kunming mouse thalamus at 40 mg/kg, po treated for 7 days by HPLC-ECD analysis; type: functional, organism-based; in short: as §3
[7] = Drug metabolism in Sprague-Dawley rat plasma assessed as 5-allyl-5'-(1-hydroxyallyl)-2'-((2S,3R,4S,5S,6R)-3,4,5-trihydroxy-6-(hydroxymethyl)tetrahydro-2H-pyran-2-yloxy)biphenyl-2-yl hydrogen sulfate formation at 100 mg/kg, po by UPLC-IT-TOF-MS analysis; type: ADME, organism-based; details: in vivo
In short: (§4)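 Male/unspecified SD rats (n = 6) housed individually in metabolic cages, dosed orally at 100.0 mg/kg; controls given 0.5% CMC-Na orally. Plasma, urine and faeces collected. LC-IT-TOF-MS on C18 column at 30 °C, formic acid (0.05%) water/acetonitrile gradient 5–100% B over 18 min, 0.2 mL/min; positive and negative ion modes with automatic MS/MS.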

[8] = Drug metabolism in Sprague-Dawley rat feces assessed as 5,5'-diallyl-2'-hydroxybiphenyl-2-yl hydrogen sulfate formation at 100 mg/kg, po by UPLC-IT-TOF-MS analysis; type: ADME, organism-based; details: in vivo; in short: as §1
[9] = Drug metabolism in Sprague-Dawley rat urine assessed as 5'-acryloyl-2'-hydroxy-5-propionylbiphenyl-2-yl hydrogen sulfate formation at 100 mg/kg, po by UPLC-IT-TOF-MS analysis; type: ADME, organism-based; details: in vivo; in short: as §4
[10] = system: Mus musculus; test: Toxicity in Kunming mouse assessed as effect in spontaneous locomotor activity by measuring total number of line crosses at 10 to 40 mg/kg, po by open field test; type: organism-based; details: in vivo
In short: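 Male Kunming mice, 18–20 g, group-housed at 22 ± 2 °C on 12 h light/dark, given oral doses of 10, 20 or 40 mg/kg before behavioural testing. Each animal placed in the centre of a black open-field box (24 × 24 × 40 cm) for 30 s adaptation, then explored freely for 6 min. Line crossings and distance recorded. Mean ± SEM, n = 10.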

[11] = system: Mus musculus; test: Effect on 5-hydroxytryptamine level in Kunming mouse hypothalamus at 40 mg/kg, po treated for 7 days by HPLC-ECD analysis; type: functional, organism-based; in short: as §3
[12] = Drug level in Sprague-Dawley rat feces at 100 mg/kg, po by UPLC-IT-TOF-MS analysis; type: ADME, organism-based; details: in vivo; in short: as §1
[13] = Drug metabolism in Sprague-Dawley rat feces assessed as 5,5'-bis(1-hydroxyallyl)biphenyl-2,2'-diol formation at 100 mg/kg, po by UPLC-IT-TOF-MS analysis; type: ADME, organism-based; details: in vivo; in short: as §1
[14] = system: Rattus norvegicus; test: Toxicity in Sprague-Dawley rat assessed as change in sensory nervous system responses at 2000 mg/kg, po measured continuously for first 4 hrs followed by measured every hour for next 24 hrs and at 6 hrs intervals for following 48 hrs post dose; type: organism-based; details: in vivo; in short: as §2
[15] = Drug metabolism in Sprague-Dawley rat plasma assessed as (2S,3S,4S,5R,6S)-3,4,5-trihydroxy-6-(5-(1-hydroxyallyl)-5'-(1-hydroxypropyl)-2'-((2S,3R,4S,5S,6R)-3,4,5-trihydroxy-6-(hydroxymethyl)tetrahydro-2H-pyran-2-yloxy)biphenyl-2-yloxy)tetrahydro-2H-pyran-2-carboxylic acid formation at 100 mg/kg, po by UPLC-IT-TOF-MS analysis; type: ADME, organism-based; details: in vivo; in short: as §1
[16] = system: Mus musculus; test: Antidepressant activity in po dosed Kunming mouse assessed as decrease in immobility time by tail suspension test; type: functional; details: read-out: MED
In short: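 Male Kunming mice dosed orally at 10, 20 or 40 mg/kg, with fluoxetine and agomelatine 20 mg/kg as references. Mice were hung by the tail with tape about 1 cm from the tip, 50 cm above a box, for 6 min, isolated from sound and view. Immobility in the last 4 min was video-tracked; n = 10, mean ± SEM.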

[17] = system: Mus musculus; test: Increase in norepinephrine level in Kunming mouse frontal cortex at 40 mg/kg, po treated for 7 days by HPLC-ECD analysis; type: functional, organism-based; in short: as §3
[18] = system: Mus musculus; test: Increase in norepinephrine level in Kunming mouse hypothalamus at 40 mg/kg, po treated for 7 days by HPLC-ECD analysis; type: functional, organism-based; in short: as §3
[19] = Drug metabolism in Sprague-Dawley rat feces assessed as 5'-(1-hydroxyallyl)-5-(1-hydroxypropyl)-2'-((2S,3R,4S,5S,6R)-3,4,5-trihydroxy-6-(hydroxymethyl)tetrahydro-2H-pyran-2-yloxy)biphenyl-2-yl hydrogen sulfate formation at 100 mg/kg, po by UPLC-IT-TOF-MS analysis; type: ADME, organism-based; details: in vivo; in short: as §1
[20] = Retention time of the compound by UPLC-IT-TOF-MS analysis; type: physicochemical
In short: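 Retention on C18 column (100 × 2.1 mm, 1.8 µm) at 30 °C; mobile phase A 0.05% formic acid in water, B 0.05% formic acid in acetonitrile, 0.2 mL/min, linear 5–100% B over 0–18.0 min; IT-TOF-MS detection in positive and negative modes.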

C=CCc1ccc(O)c(-c2cc(CC=C)ccc2O[C@@H]2O[C@H](CO)[C@@H](O)[C@H](O)[C@H]2O)c1
Drug metabolism [1]: Metabolite_Notdetected
Drug metabolism [2]: Metabolite_Notdetected
Activity [3]: Non-Toxic
Activity [4]: Active
Activity [5]: Non-Toxic
Activity [6]: Active
Drug metabolism [7]: Metabolite_Notdetected
Drug metabolism [8]: Metabolite_Detected
Drug metabolism [9]: Metabolite_Detected
Activity [10]: Non-Toxic
Activity [11]: inactive
Drug uptake [12]: Not Active
Drug metabolism [13]: Metabolite_Detected
Activity [14]: Non-Toxic
Drug metabolism [15]: Metabolite_Notdetected
minimal effective dose [16]: 10 mg/kg
Activity [17]: Active
Activity [18]: Active
Drug metabolism [19]: Metabolite_Notdetected
Retention_time [20]: 11.23 min
